Source: ChEMBL document CHEMBL3120104, “Discovery of the first C-nucleoside HCV polymerase inhibitor (GS-6620) with demonstrated antiviral response in HCV infected patients” (J Med Chem, 2014)
In brackets after ≈: the same amount, converted by molar mass.

Test system: Syrian golden hamster
Assay: Cmax in golden syrian hamster assessed as liver triphosphate level at 5 mg/kg, po by LC/MS/MS analysis
Format: ADME, organism-based, Mesocricetus auratus
Set-up: dose 5 mg/kg, route oral
Settings: in vivo
Outline: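 Groups of 12 Golden Syrian hamsters were dosed orally at 5 mg-equiv/kg. Vehicle was EtOH/PEG400/water buffered with 50 mM pH 4 citrate at 2.5 mg-equiv/mL. Liver was homogenized in four volumes of ice-cold 0.1% KOH/67 mM EDTA in 70% MeOH containing 0.25 μM Cl-ATP, then centrifuged, dried and reconstituted in 1 mM ammonium phosphate pH 7.0. Triphosphate was measured by LC/MS/MS, with endogenous ATP checked for sample stability.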
Work on C[C@H](NP(=O)(OC[C@H]1O[C@@](C#N)(c2ccc3c(N)ncnn23)[C@](C)(O)[C@@H]1O)Oc1ccccc1)C(=O)OCc1ccccc1 (stereo partly specified) yielded a Cmax of 860 nM.

Test system: not listed separately
Assay: Metabolic stability in human liver S9 fraction assessed as extraction at 2 uM after 90 mins by LC/MS/MS analysis
Format: ADME, subcellular
Settings: read-out: Stability
Outline: (§1)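 Compound at 2 μM was incubated with human intestinal or hepatic S9 fraction plus NADPH and UDPGA for 90 min at 37 °C. Time-point samples were quenched in aqueous acetonitrile/methanol with internal standard and analysed by LC/MS/MS. Half-life came from an exponential first-order fit, and hepatic extraction was predicted from half-life using the well-stirred model.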
For C[C@H](NP(=O)(OC[C@H]1O[C@@](C#N)(c2ccc3c(N)ncnn23)[C@](C)(O)[C@@H]1O)Oc1ccccc1)C(=O)OC(C)(C)C (stereo partly specified), the hepatic extraction ratio at 1.5 h, 2 µM was 0.84.
Compound C[C@H](NP(=O)(OC[C@H]1O[C@@](C#N)(c2ccc3c(N)ncnn23)[C@](C)(O)[C@@H]1O)Oc1ccccc1)C(=O)OCc1ccccc1 (stereo partly specified) has a hepatic extraction ratio at 1.5 h, 2 µM of 0.93.

Test system: not listed separately
Assay: Half life in human intestinal S9 fraction at 2 uM by LC/MS/MS analysis
Format: ADME, Intestine
Settings: not given
Outline: as §1
In the case of C[C@H](NP(=O)(OC[C@H]1O[C@@](C#N)(c2ccc3c(N)ncnn23)[C@](C)(O)[C@@H]1O)Oc1ccccc1)C(=O)OC(C)(C)C (stereo partly specified), the half-life at 2 µM is reported as over 10.2 h.
In the case of C[C@H](NP(=O)(OC[C@H]1O[C@@](C#N)(c2ccc3c(N)ncnn23)[C@](C)(O)[C@@H]1O)Oc1ccccc1)C(=O)OCc1ccccc1 (stereo partly specified), the half-life at 2 µM is reported as 2.15 h.

Test system: not listed separately
Assay: Permeability across basolateral to apical side in human Caco2 cells at 10 uM after 1 to 2 hrs by LC/MS/MS analysis
Format: ADME, cell-based
Settings: Caco-2, read-out: permeability
Outline: (§2)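 Caco-2 monolayers were grown at least 21 days, and membrane integrity was checked by TEER after buffer equilibration. Test compound was dosed at 10 μM on the apical or basolateral side, in duplicate wells. Receiver samples at 1 and 2 h were precipitated with acetonitrile plus internal standard and run by LC/MS/MS.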
C[C@H](NP(=O)(OC[C@H]1O[C@@](C#N)(c2ccc3c(N)ncnn23)[C@](C)(O)[C@@H]1O)Oc1ccccc1)C(=O)OC(C)(C)C (stereo partly specified) showed a Papp B→A at 10 µM of 31.1 ×10⁻⁶ cm/s.
Work on C[C@H](NP(=O)(OC[C@H]1O[C@@](C#N)(c2ccc3c(N)ncnn23)[C@](C)(O)[C@@H]1O)Oc1ccccc1)C(=O)OCc1ccccc1 (stereo partly specified) yielded a Papp B→A at 10 µM of 25.3 ×10⁻⁶ cm/s.

Test system: not listed separately
Assay: Permeability across apical to basolateral side in human Caco2 cells at 10 uM after 1 to 2 hrs by LC/MS/MS analysis
Format: ADME, cell-based
Settings: Caco-2, read-out: permeability
Outline: as §2
With C[C@H](NP(=O)(OC[C@H]1O[C@@](C#N)(c2ccc3c(N)ncnn23)[C@](C)(O)[C@@H]1O)Oc1ccccc1)C(=O)OC(C)(C)C (stereo partly specified) the Papp A→B at 10 µM was 0.67 ×10⁻⁶ cm/s.
For C[C@H](NP(=O)(OC[C@H]1O[C@@](C#N)(c2ccc3c(N)ncnn23)[C@](C)(O)[C@@H]1O)Oc1ccccc1)C(=O)OCc1ccccc1 (stereo partly specified), the Papp A→B at 10 µM was 3.35 ×10⁻⁶ cm/s.

Test system: not listed separately
Assay: Aqueous solubility of the compound in phosphate buffer at pH 7 by reverse-phase UPLC-UV method
Format: physicochemical
Settings: not given
Outline: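 Excess solid was suspended in pH 7 phosphate buffer at ambient temperature, sonicated, then stirred for at least 2 h. After centrifugation, the supernatant was quantified by reverse-phase UPLC-UV.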
In the case of C[C@H](NP(=O)(OC[C@H]1O[C@@](C#N)(c2ccc3c(N)ncnn23)[C@](C)(O)[C@@H]1O)Oc1ccccc1)C(=O)OC(C)(C)C (stereo partly specified), the solubility is reported as 380 µg/mL (≈ 646 µM).
For C[C@H](NP(=O)(OC[C@H]1O[C@@](C#N)(c2ccc3c(N)ncnn23)[C@](C)(O)[C@@H]1O)Oc1ccccc1)C(=O)OCc1ccccc1 (stereo partly specified), the solubility was 0.05 µg/mL (≈ 0.0803 µM).

Test system: not listed separately
Assay: Lipophilicity, log D of the compound by HPLC/UV method
Format: physicochemical
Settings: not given
Outline: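 A 10 mM DMSO stock was diluted 1:100 into 1:1 acetonitrile/water, shaken 30 min, and analysed by HPLC/UV on a C18 column with 20 mM ammonium acetate/acetonitrile mobile phase.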
Compound C[C@H](NP(=O)(OC[C@H]1O[C@@](C#N)(c2ccc3c(N)ncnn23)[C@](C)(O)[C@@H]1O)Oc1ccccc1)C(=O)OC(C)(C)C (stereo partly specified) has a logD of 2.2.
Work on C[C@H](NP(=O)(OC[C@H]1O[C@@](C#N)(c2ccc3c(N)ncnn23)[C@](C)(O)[C@@H]1O)Oc1ccccc1)C(=O)OCc1ccccc1 (stereo partly specified) yielded a logD of 2.2.

Test system: Huh-7
Assay: Prodrug coversion in human HuH7 cells assessed as triphosphate formation at 10 uM after 24 hrs by liquid chromatography coupled with mass spectrometry
Format: ADME, cell-based
Settings: huh-7, 24 h
Outline: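 Huh-7 cells carrying the GT1b replicon, grown to confluency in 12-well plates (0.88 × 10⁶ cells/well). Exposed 24 h to 10 μM compound, then washed with ice-cold saline and extracted overnight in frozen 70% methanol. Dried extract resuspended in 1 mM ammonium phosphate pH 8.5. Triphosphate quantified by LC/triple-quadrupole MS.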
For C[C@@]1(O)[C@H](O)[C@@H](CO)O[C@@]1(C#N)c1ccc2c(N)ncnn12, the Drug metabolism was under 0.5 µM.

Test system: not listed separately
Assay: Cytotoxicity against human HuH7 cells after 3 days by fluorescence assay
Format: cell-based
Settings: Huh-7 cells
Outline: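 Huh-7 HCV replicon cells were seeded at 2000 cells/well in medium without Geneticin. Compounds were added as ten-point 1:3 DMSO dilutions in quadruplicate (final DMSO 0.44%), with […] as the 100% cytotoxicity control. After 3 days at 37 °C, cells were washed and given 400 nM calcein AM for 30 min at RT, and fluorescence read at ex 490/em 520 nm. Signal was normalized to DMSO and puromycin wells, and CC50 taken from a four-parameter Hill fit.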
In the case of C[C@H](NP(=O)(OC[C@H]1O[C@@](C#N)(c2ccc3c(N)ncnn23)[C@](C)(O)[C@@H]1O)Oc1ccccc1)C(=O)OC(C)(C)C (stereo partly specified), the CC50 at 72 h is reported as over 89 µM.
C[C@H](NP(=O)(OC[C@H]1O[C@@](C#N)(c2ccc3c(N)ncnn23)[C@](C)(O)[C@@H]1O)Oc1ccccc1)C(=O)OCc1ccccc1 (stereo partly specified) gave a CC50 at 72 h of 63 µM.

Target: DNA-directed RNA polymerase, mitochondrial (Homo sapiens) (UniProt O00411)
Sequence (O00411 whole entry): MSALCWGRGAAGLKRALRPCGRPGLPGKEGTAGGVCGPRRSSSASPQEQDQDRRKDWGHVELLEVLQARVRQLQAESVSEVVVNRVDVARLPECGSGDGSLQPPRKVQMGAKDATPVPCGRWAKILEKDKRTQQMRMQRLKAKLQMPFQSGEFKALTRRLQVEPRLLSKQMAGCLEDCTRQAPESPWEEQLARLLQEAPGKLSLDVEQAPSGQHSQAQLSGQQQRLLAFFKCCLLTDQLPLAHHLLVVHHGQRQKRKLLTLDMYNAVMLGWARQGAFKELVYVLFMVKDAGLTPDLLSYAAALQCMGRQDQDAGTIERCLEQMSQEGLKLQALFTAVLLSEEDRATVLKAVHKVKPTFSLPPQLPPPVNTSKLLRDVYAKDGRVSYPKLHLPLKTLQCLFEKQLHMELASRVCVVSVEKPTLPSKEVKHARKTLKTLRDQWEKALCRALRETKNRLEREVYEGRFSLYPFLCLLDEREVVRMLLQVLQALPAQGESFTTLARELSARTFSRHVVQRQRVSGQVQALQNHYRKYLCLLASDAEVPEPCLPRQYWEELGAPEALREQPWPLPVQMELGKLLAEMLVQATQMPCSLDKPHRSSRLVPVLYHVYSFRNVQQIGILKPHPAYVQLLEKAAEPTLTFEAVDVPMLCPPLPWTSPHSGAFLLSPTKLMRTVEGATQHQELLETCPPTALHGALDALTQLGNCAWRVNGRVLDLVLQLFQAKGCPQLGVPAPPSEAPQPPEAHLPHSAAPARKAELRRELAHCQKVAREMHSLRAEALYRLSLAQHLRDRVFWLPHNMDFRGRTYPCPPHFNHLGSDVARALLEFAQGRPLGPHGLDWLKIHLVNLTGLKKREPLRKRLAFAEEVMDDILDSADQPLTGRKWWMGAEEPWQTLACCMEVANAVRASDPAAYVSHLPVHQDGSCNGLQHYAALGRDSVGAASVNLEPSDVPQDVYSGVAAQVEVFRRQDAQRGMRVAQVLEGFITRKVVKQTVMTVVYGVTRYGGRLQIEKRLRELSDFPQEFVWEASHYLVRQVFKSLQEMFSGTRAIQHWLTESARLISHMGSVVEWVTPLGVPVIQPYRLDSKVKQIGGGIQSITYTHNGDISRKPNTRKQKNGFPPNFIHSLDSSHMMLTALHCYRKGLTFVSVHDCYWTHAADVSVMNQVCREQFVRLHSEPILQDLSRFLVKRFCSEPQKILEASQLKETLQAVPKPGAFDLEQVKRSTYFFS
Assay: Inhibition of mitochondrial RNA polymerase (unknown origin) assessed as inhibition of single nucleotide incorporation
Settings: concentration not given here
Outline: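 Reactions started with 500 μM (final) natural NTP or NTP analog. Time-point aliquots were quenched in EDTA/formamide, heated to 65 °C, resolved on 20% polyacrylamide/8 M urea gels, and product formation quantified by phosphorimaging.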
Compound C[C@@]1(O)[C@H](O)[C@@H](CO)O[C@@]1(C#N)c1ccc2c(N)ncnn12 has an inhibition of 0.03%.

Test system: Hepatitis C virus
Assay: Antiviral activity against HCV genotype 1b infected in human HuH7 cells assessed as inhibition of viral replication after 3 days by luminescence assay
Format: functional, organism-based, Hepacivirus hominis
Settings: Huh-7, 72 h
Outline: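 Multiplex replicon assay carrying a renilla luciferase reporter, with stable GT1b, 1a and 2a replicons and chimeric 2b, 3a, 4a, 5a and 6a replicons. 2000 replicon cells/well in medium without Geneticin. Ten-step 1:3 serial dilutions, four replicates, 0.44% DMSO final. Incubated 3 days at 37 °C, 5% CO₂. Luminescence normalised to DMSO wells and to protease-inhibitor (ITMN-191) wells. EC50 from a four-parameter Hill fit.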
Compound C[C@H](NP(=O)(OC[C@H]1O[C@@](C#N)(c2ccc3c(N)ncnn23)[C@](C)(O)[C@@H]1O)Oc1ccccc1)C(=O)OC(C)(C)C (stereo partly specified) has an EC50 of over 89 µM.
Compound C[C@@]1(O)[C@H](O)[C@@H](CO)O[C@@]1(C#N)c1ccc2c(N)ncnn12 has an EC50 of over 89 µM.
In the case of C#C[C@@]1(c2ccc3c(N)ncnn23)O[C@H](CO)[C@@H](O)[C@@]1(C)O, the EC50 is reported as over 89 µM.
Work on C[C@H](NP(=O)(OC[C@H]1O[C@@](C#N)(c2ccc3c(N)ncnn23)[C@](C)(O)[C@@H]1O)Oc1ccccc1)C(=O)OCc1ccccc1 (stereo partly specified) yielded an EC50 of 0.33 µM.
